# Bioassay records deposited in PubChem by Broad Institute.
# E-selectin induc: induces E-selectin expression in human endothelial cells; activation, % at 7.58 µM; HUVEC E-selectin immunofluorescence imaging; normalized: neutral wells 0, TNF-alpha wells 100; 0.37% of 260,000 active;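 active = mean E-selectin-positive cell signal at least 10% of the positive control, reached in at least 60% of replicates, without over 20% cell loss; inconclusive = no rule given, readout overlaps actives, possibly toxicity-flagged; inactive = the rest, including those meeting only one limit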
# Target sequence (P16581 whole entry, looked up): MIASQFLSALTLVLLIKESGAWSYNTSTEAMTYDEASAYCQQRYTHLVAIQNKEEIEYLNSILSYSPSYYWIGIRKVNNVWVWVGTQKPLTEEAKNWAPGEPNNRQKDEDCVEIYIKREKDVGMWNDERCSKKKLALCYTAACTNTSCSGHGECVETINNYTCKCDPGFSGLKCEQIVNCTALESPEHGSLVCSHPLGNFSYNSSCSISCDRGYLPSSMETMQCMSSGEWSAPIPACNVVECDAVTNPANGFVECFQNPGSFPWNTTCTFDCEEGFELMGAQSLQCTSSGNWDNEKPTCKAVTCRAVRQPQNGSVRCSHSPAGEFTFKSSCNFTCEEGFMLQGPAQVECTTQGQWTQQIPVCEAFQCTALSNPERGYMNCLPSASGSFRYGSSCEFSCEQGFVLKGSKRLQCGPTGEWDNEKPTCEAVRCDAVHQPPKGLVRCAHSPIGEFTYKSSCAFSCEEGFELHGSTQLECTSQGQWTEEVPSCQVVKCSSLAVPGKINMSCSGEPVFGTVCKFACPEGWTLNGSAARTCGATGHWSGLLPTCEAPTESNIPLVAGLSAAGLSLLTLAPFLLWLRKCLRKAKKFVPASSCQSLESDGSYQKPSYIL
#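 Test system: HUVEC; input: 3,000 HUVEC/well; measured by: immunofluorescence imaging; read-out: % PE-positive cells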
# SIRT5 block: sirtuin-5 (human) deacylase inhibition | 1.1% of 330,000 active | AID 652115 | Purified SirT5, succinyl-peptide AMC, trypsin-coupled fluorescence | inhibition, % at 15 µM | Q9NXA8; in the data active = inhibition above about 15%; inconclusive = no clear call, values can overlap the other calls
# DENV2 CPE: DENV2-induced cell death inhibition | DENV2-infected cells, cytopathic effect rescue, plate reader | CPE inhibition, % at 9.99 µM | 1.7% of 350,000 active; in the data active = CPE inhibition above about 20%, passing the limit was not always enough; inconclusive = no clear call, values can overlap the other calls; tested in BHK-21 cells
# Numbers stand for hits; . = inactive; ? = inconclusive; / = no result given; ! = not confirmed by another sample. In the library only some 2.9% were active in any assay of this set; here they are far more common.
SMILES,E-selectin induc,SIRT5 block,DENV2 CPE
C[C@H](CO)N1C[C@H](C)[C@@H](CN(C)C(=O)Nc2ccc(C(F)(F)F)cc2)OCCCC[C@H](C)Oc2ccc(NS(=O)(=O)c3ccccc3)cc2C1=O,.,.,41
O=C(CCCN1C(=O)/C(=C\c2ccccc2)SC1=S)Nc1ccc(O)cc1C(=O)O,/,.,.
Cc1ccc(Nc2cc(C)nc3nc(C)nn23)c(C)c1,.,/,.
Cc1ccccc1NC(=O)CCS(=O)(=O)c1ccc(Br)s1,/,.,.
COc1cccc(-c2ccc([C@H]3[C@@H](CO)N4CCCCN(Cc5cncnc5)C[C@H]34)cc2)c1,.,.,38.3
O=C(COC(=O)CC1CCCC1)Nc1ccc(Cl)cn1,/,.,.
C[C@H](CO)N1C[C@H](C)[C@H](CN(C)CC2CC2)Oc2ncc(C#CC3(O)CCCC3)cc2C1=O,.,18.2,.
CCOC(=O)[C@]12CCCC=C1N(CCC1=CCCCC1)C(=O)[C@H](CC(=O)NCc1cccc(C(F)(F)F)c1)C2,.,.,.
COc1ccc(S(=O)(=O)Nc2ccc3c(c2)C(=O)N([C@@H](C)CO)C[C@H](C)[C@@H](CN(C)C(=O)NC(C)C)O3)cc1,.,/,/
CCCN(C[C@H]1N[C@H](CO)[C@@H]1c1ccc(-c2cccnc2)cc1)C(C)=O,.,.,.
CN(Cc1ccccc1)C(=O)c1ccc2c(c1)S(=O)(=O)N=C1CCCCCN12,.,.,.
C[C@@H]1CCCCO[C@H](CN(C)S(=O)(=O)c2ccc(F)cc2)[C@@H](C)CN([C@@H](C)CO)C(=O)c2cc(NS(C)(=O)=O)ccc2O1,.,.,29.4
C[C@@H]1CCCCO[C@H](CN(C)S(=O)(=O)c2cn(C)cn2)[C@@H](C)CN([C@H](C)CO)C(=O)c2cc(NC(=O)CCC(F)(F)F)ccc2O1,.,.,.
Cc1ccc(C)c(NC(=O)CCC(=O)NNC(=S)Nc2ccccc2)c1,/,.,.
O=C(CCN1C(=O)/C(=C/c2ccco2)SC1=S)Nc1ccc(O)cc1C(=O)O,.,48.1,.
O=C1Nc2ccccc2C(=O)N2[C@H](c3cccc(Br)c3)[C@@H]3C(=O)N(Cc4ccccc4)C(=O)[C@@H]3[C@H]12,/,/,.
Cc1ccc(-c2cc(C(=O)N/N=C/c3ccccc3O)n[nH]2)o1,/,.,.
C[C@@H]1CCCCO[C@@H](CN(C)Cc2ccccc2)[C@@H](C)CN([C@H](C)CO)C(=O)c2cc(NC(=O)c3ccccc3)ccc2O1,/,/,100
CCS(=O)(=O)N1CC(=O)N2[C@H](CO)[C@H](c3ccc(C4=CCCCC4)cc3)[C@@H]2C1,.,22.1,.
CCOC(=O)N(C)C[C@@H]1OCc2cn(nn2)CCCC(=O)N([C@H](C)CO)C[C@H]1C,.,.,.
COc1ccccc1OCC(=O)NCC1CCCN(C(=O)c2ccccc2C(C)=O)C1 (configuration not stated),.,17,.
COc1cc(/C=C/C(=O)OCC(=O)NCc2ccco2)ccc1OCC#N,/,.,.
Cc1ccc(S(=O)(=O)N(C)C[C@@H]2Oc3ccc(N(C)C)cc3C(=O)N([C@H](C)CO)C[C@H]2C)cc1,36.4,.,.
Cc1noc(C)c1NC(=O)Nc1ccc2c(c1)C(=O)N([C@@H](C)CO)C[C@H](C)[C@H](CN(C)Cc1ccccc1)O2,.,.,23
COc1ccc(/C=C/C(=O)OCC(=O)c2c(C)[nH]c3ccccc23)cc1OC,.,.,.
SMILES,E-selectin induc,SIRT5 block,DENV2 CPE
C[C@H]1CN([C@@H](C)CO)S(=O)(=O)c2ccc(C#Cc3ccccc3)cc2O[C@@H]1CN(C)S(C)(=O)=O,.,.,.
COc1ccc(NC(=O)Nc2ccc3c(c2)C(=O)N([C@@H](C)CO)C[C@@H](C)[C@@H](CN(C)Cc2ccc(C(F)(F)F)cc2)OCCCC[C@@H](C)O3)cc1,.,17,.
C[C@H]1CN([C@@H](C)CO)C(=O)c2cccc(NC(=O)c3nc4ccccc4s3)c2O[C@H]1CN(C)C(=O)NC1CCCCC1,.,.,.
CCNC(=O)C[C@@H]1CC[C@@H]2[C@H](COC[C@H](O)CN2Cc2ccc(Cl)c(Cl)c2)O1,.,.,.
CCCCCCn1cc(CN2CC(N3CCSCC3)CS2(=O)=O)nn1 (configuration not stated),.,17.4,.
N#C[C@H]1[C@@H](c2ccc(C3=CCCCC3)cc2)[C@H](CO)N1S(=O)(=O)c1cccc(F)c1,.,.,.
CC(C)N(Cc1ccccc1)C(=O)CSc1nccn1C,.,.,.
C[C@@H]1CCCCO[C@H](CN(C)Cc2ccc(C(F)(F)F)cc2)[C@@H](C)CN([C@@H](C)CO)C(=O)c2cc(NS(=O)(=O)c3ccccc3)ccc2O1,.,20,.
C[C@H]1CCCCO[C@H](CN(C)S(=O)(=O)c2cccs2)[C@@H](C)CN([C@@H](C)CO)C(=O)c2cc(NC(=O)Nc3ccc(F)cc3)ccc2O1,.,.,.
C[C@@H]1CN([C@H](C)CO)C(=O)Cc2cc(NS(=O)(=O)c3ccccc3)ccc2O[C@H]1CN(C)C(=O)Nc1ccccc1,.,.,.
CC(C)NC(=O)Nc1ccc2c(c1)CC(=O)N([C@H](C)CO)C[C@@H](C)[C@@H](CN(C)S(=O)(=O)c1ccc(F)cc1)O2,.,.,.
CCS(=O)(=O)NCC[C@H]1CC[C@H](NS(=O)(=O)c2ccccc2C)[C@@H](CO)O1,.,.,.
COc1ccc(-c2ccc3c(c2)[C@@H]2[C@@H](CCN2S(=O)(=O)c2ccc(OC)cc2)[C@H](CO)N3C)cc1,.,.,.
O=C(c1ccc(Cl)cc1)C1CCCN(C(=O)c2csnn2)C1 (configuration not stated),/,112,.
Cc1ccc(SCC(=O)Nc2ccc(-c3nc4ccccc4[nH]3)cc2)cc1,/,/,38
Cn1cnc(S(=O)(=O)N[C@H]2CC[C@H](CC(=O)NCC3CCCCC3)O[C@H]2CO)c1,.,.,80
COc1ccc(NC(=O)N(C)C[C@@H]2Oc3ccc(NS(=O)(=O)c4ccccc4)cc3CC(=O)N([C@H](C)CO)C[C@@H]2C)cc1,.,.,39.0
CC(=O)c1cccc(NC(=O)Cn2cnc(S(=O)(=O)N3CCCCC3)c2)c1,.,.,.
Cc1ccc(S(=O)(=O)N(C)C[C@@H]2OCCCC[C@H](C)Oc3ccc(NS(C)(=O)=O)cc3C(=O)N([C@H](C)CO)C[C@@H]2C)cc1,.,.,56.9
C[C@H]1CN([C@@H](C)CO)C(=O)c2cccc(NC(=O)NC3CCCCC3)c2O[C@H]1CN(C)C,.,.,.
COc1cccc(-c2ccc([C@@H]3[C@@H](CO)N4CCCCN(C(=O)c5ccc(F)cc5)C[C@H]34)cc2)c1,.,.,43
COc1ccc(NC(=S)N2CCC(C(=O)c3ccc(F)cc3)CC2)c(OC)c1,/,25,.
COc1cc(NC(=O)Nc2nc(C(N)C(C)C)cs2)cc(OC)c1OC (configuration not stated),.,.,.
CC(=O)c1ccc(OCC(=O)NCCC2=CCCCC2)cc1,.,.,.
CCC(=O)N1[C@H](CO)[C@H](c2ccccc2)[C@H]1CN(C)C(=O)c1ccccc1F,.,.,.
